Data reported in ChEMBL document CHEMBL3352390, “Selective CB2 receptor agonists. Part 2: Structure-activity relationship studies and optimization of proline-based compounds” (Bioorg Med Chem Lett, 2015).

Experiments:
[1] = Volume of distribution at steady state in Wistar Han rat at […], iv; format: ADME, organism-based; details: in vivo, read-out: Vdss
[2] = Mean residence time in Wistar Han rat at […], iv; format: ADME, organism-based; details: in vivo
[3] = Oral bioavailability in Wistar Han rat at 10 umol/kg; format: ADME, organism-based; details: in vivo
Procedure, shortened: (§1)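 Wistar Han rats dosed orally with a suspension, at 10 mg/kg or 10 µmol/kg. Plasma taken at several time points and quantified by HPLC-MS/MS. Bioavailability derived by non-compartmental analysis.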

[4] = Permeability from apical to basolateral side of human Caco2 cells; format: ADME, cell-based; details: Caco-2, read-out: permeability
[5] = Permeability from basolateral to apical side of human Caco2 cells; format: ADME, cell-based; details: Caco-2, read-out: permeability
[6] = Ratio of drug uptake in brain to plasma of Wistar Han rat; format: ADME; details: brain and plasma, read-out: BPR
[7] = Volume of distribution at steady state in Wistar Han rat at 1 mg/kg, iv; format: ADME, organism-based; parameters: dose 1 mg/kg, route intravenous; details: in vivo, read-out: Vdss
Procedure, shortened: (§2)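 Wistar Han or Sprague Dawley rats given 1 mg/kg iv as a solution or 5 mg/kg po as a suspension. Plasma taken at several time points and quantified by HPLC-MS/MS. Parameters derived by non-compartmental analysis.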

[8] = Mean residence time in Wistar Han rat at 1 mg/kg, iv; format: ADME, organism-based; parameters: dose 1 mg/kg, route intravenous; details: in vivo; procedure, shortened: as §2
[9] = Oral bioavailability in Wistar Han rat at 10 mg/kg; format: ADME, organism-based; details: in vivo; procedure, shortened: as §1
[10] = Oral bioavailability in Wistar Han rat at 5 mg/kg; format: ADME, organism-based; details: in vivo; procedure, shortened: as §2

Row | SMILES | Vd [1] [L/kg] | MRT [2] [h] | bioavailability [3] [%] | Papp A→B [4] [×10⁻⁶ cm/s] | Papp B→A [5] [×10⁻⁶ cm/s] | Kp [6] | Vd [7] [L/kg] | MRT [8] [h] | bioavailability [9] [%] | bioavailability [10] [%]
1 | CC(C)(C)c1cc(NC(=O)[C@@H]2C[C@@H](O)CN2CC2CCOCC2)on1 (relative stereo) | 1.3 | 0.34 | 18 |  |  |  |  |  |  | 
2 | CC(C)(C)c1cc(NC(=O)[C@@H]2CCC(=O)N2c2ccc(C(F)(F)F)cc2)on1 | 3.8 | 6 | 88 | 14 | 7.5 | 0.9 |  |  |  | 
3 | CC(C)(C)c1cc(NC(=O)[C@@H]2CCC(=O)N2c2ccc(Cl)cc2)on1 |  |  |  | 11 | 23 | 0.41 | 4.5 | 1.3 | 44 | 
4 | CC(C)(C)c1cc(NC(=O)[C@@H]2CCCN2c2ccc(Cl)cc2)no1 |  |  |  | 24 | 18 |  | 7.9 | 1 |  | 5
